According to ChEMBL document CHEMBL1141492, “Potent, exceptionally selective, orally bioavailable inhibitors of TNF-alpha Converting Enzyme (TACE): novel 2-substituted-1H-benzo[d]imidazol-1-yl)methyl)benzamide P1' substituents” (Bioorg Med Chem Lett, 2008):

Experiments:
[1] = Half life in Beagle dog at 2.0 mg/kg, iv; assay type: ADME, organism-based, Canis lupus familiaris; parameters: dose 2 mg/kg, route intravenous; conditions: in vivo
In short: (§1)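 Discrete or cassette (n-in-1) dosing, given intravenously and orally. Sprague–Dawley rats received 5.0 mg/kg iv and 8.0 mg/kg po; beagle dogs received 2.0 mg/kg iv and 8.0 mg/kg po. Three animals per dosing group; averaged values reported. AUC is reported in nM h.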

[2] = Tmax in Beagle dog at 8.0 mg/kg, po; conditions: in vivo
[3] = Half life in Sprague-Dawley rat at 5.0 mg/kg, iv; assay type: ADME, organism-based; parameters: dose 5 mg/kg, route intravenous; conditions: in vivo; in short: as §1
[4] = AUC in Sprague-Dawley rat at 5.0 mg/kg, iv; assay type: ADME, organism-based; parameters: dose 5 mg/kg, route intravenous; conditions: plasma; in short: as §1
[5] = Half life in Sprague-Dawley rat at 8.0 mg/kg, po; assay type: ADME, organism-based; parameters: dose 8 mg/kg, route oral; conditions: in vivo; in short: as §1
[6] = Protein binding in dog serum; assay type: ADME, cell-free, Canis lupus familiaris
[7] = Oral bioavailability in Beagle dog at 8.0 mg/kg, po; conditions: in vivo
[8] = Tmax in Sprague-Dawley rat at 8.0 mg/kg, po; assay type: ADME, organism-based; parameters: dose 8 mg/kg, route oral; conditions: in vivo; in short: as §1
[9] = AUC in Beagle dog at 2.0 mg/kg, iv; assay type: ADME, organism-based, Canis lupus familiaris; parameters: dose 2 mg/kg, route intravenous; conditions: plasma; in short: as §1
[10] = Half life in Beagle dog at 8.0 mg/kg, po; conditions: in vivo
[11] = Volume of distribution at steady state in Beagle dog at 2.0 mg/kg, iv; assay type: ADME, organism-based, Canis lupus familiaris; parameters: dose 2 mg/kg, route intravenous; conditions: in vivo, read-out: Vdss; in short: as §1
[12] = Protein binding in rat serum; assay type: ADME, cell-free
[13] = Apparent permeability across human Caco-2 cells; assay type: ADME, cell-based
In short: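 Apparent permeability measured across Caco-2 cell monolayers in the apical-to-basolateral (A→B) direction.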

[14] = Clearance in Beagle dog at 2.0 mg/kg, iv; assay type: ADME, organism-based, Canis lupus familiaris; parameters: dose 2 mg/kg, route intravenous; conditions: in vivo; in short: as §1
Mus musculus = assay: Reduction of LPS-induced TNFalpha level in orally dosed mouse after 1 hr; assay type: functional; conditions: po
In short: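 Mouse LPS endotoxemia model. LPS and test compound in vehicle were given together by oral gavage at t = 0 h, across several doses. Mice were euthanized 1 h post dose, blood was taken by cardiac puncture, and plasma TNF-α was measured. ED50 was calculated from the dose response.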

[15] = Volume of distribution at steady state in Sprague-Dawley rat at 5.0 mg/kg, iv; assay type: ADME, organism-based; parameters: dose 5 mg/kg, route intravenous; conditions: in vivo, read-out: Vdss; in short: as §1
[16] = Protein binding in human serum; assay type: ADME, cell-free
[17] = Oral bioavailability in Sprague-Dawley rat at 8.0 mg/kg; assay type: ADME, organism-based; conditions: in vivo; in short: as §1
Blood = assay: Reduction of LPS-induced TNFalpha in human whole blood; assay type: functional, tissue-based
In short: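 LPS-induced TNF-α production in human whole blood; suppression of TNF-α measured.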

Stromelysin-2 = Stromelysin-2 (Homo sapiens, UniProt P09238); assay: Inhibition of MMP10
In short: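 MMP Ki values come from a single determination.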

[18] = biological target: T1, A disintegrin and metalloproteinase with thrombospondin motifs 5 (Homo sapiens, UniProt Q9UNA0); assay: Inhibition of ADAMTS5
T1 sequence (Q9UNA0 whole entry): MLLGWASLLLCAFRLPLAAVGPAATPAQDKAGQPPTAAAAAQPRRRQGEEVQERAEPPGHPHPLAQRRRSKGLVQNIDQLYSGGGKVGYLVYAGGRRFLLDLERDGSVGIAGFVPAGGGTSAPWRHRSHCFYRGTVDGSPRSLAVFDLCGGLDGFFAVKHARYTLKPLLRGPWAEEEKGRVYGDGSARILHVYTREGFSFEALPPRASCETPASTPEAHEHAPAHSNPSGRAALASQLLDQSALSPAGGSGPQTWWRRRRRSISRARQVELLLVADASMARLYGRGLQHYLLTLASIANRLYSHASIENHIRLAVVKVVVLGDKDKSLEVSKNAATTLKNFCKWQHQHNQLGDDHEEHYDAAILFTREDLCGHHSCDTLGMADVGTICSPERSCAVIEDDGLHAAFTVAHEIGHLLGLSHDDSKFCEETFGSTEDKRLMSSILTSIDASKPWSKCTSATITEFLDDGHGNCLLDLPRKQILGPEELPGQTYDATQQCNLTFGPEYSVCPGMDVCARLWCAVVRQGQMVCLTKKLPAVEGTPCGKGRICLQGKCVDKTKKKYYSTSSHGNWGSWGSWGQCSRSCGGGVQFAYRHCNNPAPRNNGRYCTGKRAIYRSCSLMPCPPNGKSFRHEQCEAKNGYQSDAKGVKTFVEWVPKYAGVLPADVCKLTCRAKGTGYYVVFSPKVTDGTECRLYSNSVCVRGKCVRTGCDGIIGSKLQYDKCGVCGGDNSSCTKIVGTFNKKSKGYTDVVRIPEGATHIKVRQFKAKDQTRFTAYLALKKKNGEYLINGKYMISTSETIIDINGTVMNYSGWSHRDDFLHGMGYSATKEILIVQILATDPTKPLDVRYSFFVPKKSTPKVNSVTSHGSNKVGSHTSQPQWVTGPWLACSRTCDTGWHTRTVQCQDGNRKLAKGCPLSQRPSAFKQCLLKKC

[19] = Clearance in Sprague-Dawley rat at 5.0 mg/kg, iv; assay type: ADME, organism-based; parameters: dose 5 mg/kg, route intravenous; conditions: in vivo; in short: as §1
[20] = AUC in Beagle dog at 8.0 mg/kg, po; conditions: plasma
[21] = AUC in Sprague-Dawley rat at 8.0 mg/kg, po; assay type: ADME, organism-based; parameters: dose 8 mg/kg, route oral; conditions: plasma; in short: as §1

Stromelysin-2, sequence (P09238 whole entry): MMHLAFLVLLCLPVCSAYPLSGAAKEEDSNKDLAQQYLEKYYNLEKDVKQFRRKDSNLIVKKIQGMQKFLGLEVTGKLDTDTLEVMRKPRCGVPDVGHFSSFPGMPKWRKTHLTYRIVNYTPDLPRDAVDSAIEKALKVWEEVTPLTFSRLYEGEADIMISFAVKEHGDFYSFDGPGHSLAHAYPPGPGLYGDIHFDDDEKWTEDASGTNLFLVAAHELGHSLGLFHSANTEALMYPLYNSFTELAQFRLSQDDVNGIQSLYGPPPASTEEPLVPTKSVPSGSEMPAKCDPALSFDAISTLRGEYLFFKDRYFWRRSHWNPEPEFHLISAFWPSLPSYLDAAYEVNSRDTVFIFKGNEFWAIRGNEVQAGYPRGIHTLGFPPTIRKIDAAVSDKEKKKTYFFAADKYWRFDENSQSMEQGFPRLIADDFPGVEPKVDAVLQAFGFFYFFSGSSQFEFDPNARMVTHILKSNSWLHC

Work on `O=C(N[C@@H]1CCOC[C@@H]1C(=O)NO)c1ccc(Cn2c(C(F)(F)F)nc3ccccc32)cc1` yielded a half-life [1] of 4.2 h, a Tmax [2] of 0.5 h and a half-life [3] of 3.5 h. It also gave an AUC [4] of 6.85 µM·h, a half-life [5] of 2.4 h and a fraction unbound [6] of 0.2. For the same molecule, the bioavailability [7] was 99%, the Tmax [8] was 0.3 h and the AUC [9] was 9.97 µM·h. It also gave a half-life [10] of 4.8 h, a Vd [11] of 1 L/kg and a fraction unbound [12] of 0.2. The Papp [13] was 0.7 ×10⁻⁶ cm/s, the clearance [14] was 10 mL/min/kg and the ED50 (Mus musculus) was 1.9 mg/kg. For the same molecule, the Vd [15] was 1.5 L/kg, the fraction unbound [16] was 0.21 and the bioavailability [17] was 53%. The IC50 (Blood) was 232 nM, the IC50 (Stromelysin-2) was over 10000 nM and the Ki [18] was 1000 nM. For the same molecule, the clearance [19] was 26.7 mL/min/kg, the AUC [20] was 39.5 µM·h and the AUC [21] was 5.84 µM·h.
